Assay results: ChEMBL document CHEMBL4316642, “Discovery of 1,4-Naphthoquinones as a New Class of Antiproliferative Agents Targeting GPR55” (ACS Med Chem Lett, 2019)
Active and inactive are the calls of the source. The calls are words filed in the database; no cut-off is given here.

Columns and labels:
Type in all cases: cell-based
[1] = target: G-protein coupled receptor 55 (Homo sapiens) (UniProt Q9Y2T6); assay: Inverse agonist activity at GPR55 in human T47D cells assessed as reduction in cell viability at 5 uM incubated for 24 hrs by MTT assay
[2] = target: G-protein coupled receptor 55 (Homo sapiens) (UniProt Q9Y2T6); assay: Inverse agonist activity at GPR55 in human MCF7 cells assessed as reduction in cell viability at 5 uM treated 30 mins after 10 uM GPR55 selective antagonist CID16020046 treatment followed by incubation for 24 hrs by MTT assay
Method in brief: (§1)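 Cells pretreated with GPR55 antagonist CID16020046 for 30 min before test compound addition; proliferation compared against DMSO-treated cells.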

[3] = target: G-protein coupled receptor 55 (Homo sapiens) (UniProt Q9Y2T6); assay: Inverse agonist activity at GPR55 in human MDA-MB-231 cells assessed as reduction in cell viability at 5 uM treated 30 mins after 10 uM GPR55 selective antagonist CID16020046 treatment followed by incubation for 24 hrs by MTT assay; method in brief: as §1
[4] = target: G-protein coupled receptor 55 (Homo sapiens) (UniProt Q9Y2T6); assay: Inverse agonist activity at GPR55 in human T47D cells assessed as reduction in cell viability at 5 uM treated 30 mins after 10 uM GPR55 selective antagonist CID16020046 treatment followed by incubation for 24 hrs by MTT assay
[5] = target: G-protein coupled receptor 55 (Homo sapiens) (UniProt Q9Y2T6); assay: Inverse agonist activity at GPR55 in human MDA-MB-468 cells assessed as reduction in cell viability at 5 uM incubated for 24 hrs by MTT assay
[6] = target: G-protein coupled receptor 55 (Homo sapiens) (UniProt Q9Y2T6); assay: Inverse agonist activity at GPR55 in human MDA-MB-231 cells assessed as reduction in cell viability at 5 uM incubated for 24 hrs by MTT assay
[7] = Cytotoxicity in human PBMC assessed as cell viability at 100 uM incubated for 24 to 48 hrs hrs by trypan blue dye exclusion assay; conditions: PBMC (peripheral blood mononuclear cells), read-out: Activity
Method in brief: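 Peripheral blood mononuclear cells exposed at 100 μM for 24 or 48 h; viability scored by trypan blue dye exclusion, reported as percent viable cells.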

MCF-10A = assay: Cytotoxicity in human MCF10A cells assessed as reduction in cell viability incubated for 24 hrs by MTT assay
Method in brief: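 EC50 from MTT viability after 24 h exposure; values in micromolar, mean of triplicate (n = 3) determinations. MCF10A described as […]; MDA-MB-231 noted as GPR55-overexpressing.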

[8] = target: G-protein coupled receptor 55 (Homo sapiens) (UniProt Q9Y2T6); assay: Inverse agonist activity at GPR55 in human MDA-MB-468 cells assessed as reduction in cell viability at 5 uM treated 30 mins after 10 uM GPR55 selective antagonist CID16020046 treatment followed by incubation for 24 hrs by MTT assay; method in brief: as §1
[9] = target: G-protein coupled receptor 55 (Homo sapiens) (UniProt Q9Y2T6); assay: Inverse agonist activity at GPR55 in human MCF7 cells assessed as reduction in cell viability at 5 uM incubated for 24 hrs by MTT assay

Chain of G-protein coupled receptor 55 (Homo sapiens) (Q9Y2T6 whole entry): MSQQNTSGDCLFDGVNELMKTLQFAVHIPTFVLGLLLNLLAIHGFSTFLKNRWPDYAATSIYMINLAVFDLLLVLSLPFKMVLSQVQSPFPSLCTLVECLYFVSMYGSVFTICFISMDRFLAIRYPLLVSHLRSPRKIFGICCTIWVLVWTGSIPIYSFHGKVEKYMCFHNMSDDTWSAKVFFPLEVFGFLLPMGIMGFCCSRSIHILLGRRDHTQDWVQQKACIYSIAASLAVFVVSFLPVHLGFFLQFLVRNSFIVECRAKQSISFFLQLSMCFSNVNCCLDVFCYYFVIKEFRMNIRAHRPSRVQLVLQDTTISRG

SMILES	Activity [1]	Activity [2]	Activity [3]	Activity [4]	Activity [5]	Activity [6]	viability at 100 µM [7] [%]	EC50 (MCF-10A) [µM]	Activity [8]	Activity [9]
O=C1C(Cl)=C(N2CCOCC2)C(=O)c2c(O)ccc(O)c21	inactive	inactive	inactive	inactive	Active	Active	70	3.7	inactive	Active
O=C1C(Cl)=C(N2CCCCC2)C(=O)c2c(O)ccc(O)c21							65	2.5		
